Series [1] deals with T1, DNA-3-methyladenine glycosylase (Homo sapiens, UniProt P29372). In words: Inhibition of human purified MPG pre-incubated with compound for 10 mins followed by addition of 1,N6 ethenoadenine containing 32P-labeled duplex oligonucleotide substrates by gel-based excision activity assay. The essentials: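 Purified hMPG (2.3 nM) pre-incubated 10 min at room temperature with a range of compound concentrations. Then 7 nM εA ³²P-duplex substrate, 10 min at 37°C, in HEPES pH 7.9 buffer with 150 mM NaCl. Heat stop, APE1 cleavage of AP sites. Products resolved on 7 M urea/20% PAGE and bands quantified; IC50 from the concentration series.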
T1 sequence (P29372 whole entry): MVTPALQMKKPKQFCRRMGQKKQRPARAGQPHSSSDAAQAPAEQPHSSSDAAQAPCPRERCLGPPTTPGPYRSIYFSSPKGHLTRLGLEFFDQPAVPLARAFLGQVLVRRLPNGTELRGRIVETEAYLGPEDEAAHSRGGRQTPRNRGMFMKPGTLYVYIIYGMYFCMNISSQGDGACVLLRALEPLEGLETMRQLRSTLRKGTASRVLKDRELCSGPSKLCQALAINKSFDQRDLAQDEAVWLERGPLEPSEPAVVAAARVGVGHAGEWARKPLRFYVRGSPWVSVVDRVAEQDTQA

A short description of series [2]: Binding affinity to ethenoadenine containing 5'-TCGAGGATCCTGAGCTCGAGTCGACGXTCGCGAATTCTGCGGATCCAAGC-3' duplex oligonucleotide DNA (unknown origin) at 15 uM by SPR assay. The essentials:
(§1)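 Biotinylated 50-mer oligonucleotide, undamaged or εA-containing, immobilized on streptavidin-coated C1 chip (Biacore T100). Compound injected at 15 µM in 10 mM HEPES-KOH pH 7.6, 90 mM KCl, 0.05% surfactant P20 at 7°C; background-subtracted RU recorded over repeated 60 s injections.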
On the technique in general: SPR reads the build-up and loss of mass on a sensor chip optically.

For series [3], the target named is T1, DNA-3-methyladenine glycosylase. Briefly: Inhibition of human purified MPG pre-incubated with compound for 10 mins followed by addition of 1,N6 ethenoadenine containing 32P-labeled duplex oligonucleotide substrates at 20 uM by gel-based excision activity assay. The essentials: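 Purified hMPG (2.3 nM) pre-incubated 10 min at room temperature with 20 µM compound. Then 7 nM εA ³²P-duplex added, 10 min at 37°C, in 25 mM HEPES pH 7.9, 150 mM NaCl, BSA, DTT, 10% glycerol. Stopped 65°C, AP sites cut with 15 nM APE1/5 mM MgCl₂. Denaturing 20% PAGE, band densitometry.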

For series [4] the target is unchanged. In words: Inhibition of MPG in human A549 cell extracts at 50 to 300 uM using 1,N6 ethenoadenine containing 32P-labeled duplex oligonucleotide substrates by gel-based excision activity assay. The essentials: (§2)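 Whole-cell extract (5 µg; A549 or HeLa, made with M-PER) pre-incubated with compound at 0, 50, 100, 200 and 300 µM for 10 min at room temperature. Then 3 nM εA ³²P-duplex substrate added; buffer and workup as for purified enzyme. Product bands on denaturing urea gel quantified as percent product formation, normalised to untreated samples.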

The target is the same in series [5]. In words: Inhibition of MPG in human HeLa cell extracts at 50 to 300 uM using 1,N6 ethenoadenine containing 32P-labeled duplex oligonucleotide substrates by gel-based excision activity assay. The essentials:
as §2

A short description of series [6]: Binding affinity to 5'-TCGAGGATCCTGAGCTCGAGTCGACGXTCGCGAATTCTGCGGATCCAAGC-3' duplex oligonucleotide DNA (unknown origin) at 15 uM by SPR assay. The essentials: as §1
Series [7] has as its target T1, DNA-3-methyladenine glycosylase. In words: Inhibition of human purified MPG binding to immobilized ethenoadenine containing 5'-TCGAGGATCCTGAGCTCGAGTCGACGXTCGCGAATTCTGCGGATCCAAGC-3' duplex oligonucleotide at 5 to 40 uM by SPR assay. The essentials:
(§3)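 εA-containing 50-mer biotinylated and immobilised on a streptavidin C1 chip. 30 nM hMPG pre-mixed with compound (0, 5, 10, 20, 40 µM) and injected twice for 60 s each. Buffer: 10 mM HEPES-KOH pH 7.6, 90 mM KCl, 0.05% P20, 7°C. Inhibition taken as percent decrease in background-subtracted RU versus DMSO.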

Series [8] shares this target. In words: Inhibition of human purified MPG binding to immobilized ethenoadenine containing 5'-TCGAGGATCCTGAGCTCGAGTCGACGXTCGCGAATTCTGCGGATCCAAGC-3' duplex oligonucleotide at 40 uM by SPR assay. The essentials: as §3
Series [9] deals with DNA repair nuclease/redox regulator APEX1 (Homo sapiens) (UniProt P27695). Briefly: Inhibition of APE1 (unknown origin) pre-incubated with compound for 10 mins followed by addition of […] at 20 to 40 uM by gel-based excision activity assay.
DNA repair nuclease/redox regulator APEX1 (Homo sapiens), sequence (P27695 whole entry): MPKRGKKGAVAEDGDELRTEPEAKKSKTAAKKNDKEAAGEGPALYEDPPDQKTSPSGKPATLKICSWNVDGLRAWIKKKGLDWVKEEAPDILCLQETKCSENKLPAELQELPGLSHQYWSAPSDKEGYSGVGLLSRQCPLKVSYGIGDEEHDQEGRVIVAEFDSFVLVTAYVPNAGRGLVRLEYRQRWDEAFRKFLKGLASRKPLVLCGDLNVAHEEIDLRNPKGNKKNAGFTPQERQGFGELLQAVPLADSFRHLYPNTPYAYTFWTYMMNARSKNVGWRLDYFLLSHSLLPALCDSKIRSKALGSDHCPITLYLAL
The target in series [10] is N-glycosylase/DNA lyase (Homo sapiens) (UniProt O15527). In words: Inhibition of OGG1 (unknown origin) pre-incubated with compound for 10 mins followed by addition of […] containing 32P-labeled duplex oligonucleotide substrates at 20 to 40 uM by gel-based excision activity assay. The essentials: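 Purified OGG1 pre-incubated with compound (0, 20, 40 µM) 10 min at room temperature. Products resolved on denaturing 20% polyacrylamide/7M urea gels; band intensities quantified.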
N-glycosylase/DNA lyase (Homo sapiens), sequence (O15527 whole entry): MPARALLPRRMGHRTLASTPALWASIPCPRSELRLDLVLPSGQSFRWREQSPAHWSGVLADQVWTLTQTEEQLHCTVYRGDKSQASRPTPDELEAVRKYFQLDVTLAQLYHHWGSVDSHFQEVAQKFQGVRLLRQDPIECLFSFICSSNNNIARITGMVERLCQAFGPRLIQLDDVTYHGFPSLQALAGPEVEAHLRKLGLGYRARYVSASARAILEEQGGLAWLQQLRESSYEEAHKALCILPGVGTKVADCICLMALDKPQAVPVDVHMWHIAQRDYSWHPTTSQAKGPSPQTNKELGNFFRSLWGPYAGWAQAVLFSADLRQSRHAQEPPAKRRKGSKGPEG

For series [11], the target named is T1, DNA-3-methyladenine glycosylase. Briefly: Inhibition of MPG in human A549 cells assessed as reduction in DNA repair at 200 and 300 uM using ethenoadenine-containing M13mp18 plasmids by plasmid based in-cell repair assay. The essentials:
(§4)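 Lesion plasmid built in vitro: M13mp18 with εA at the EcoRI site; cells in DMEM/10% FBS, compound at 0, 200 or 300 µM. Plasmid transfected into cells, then recovered after harvest. EcoRI digest tests the lesion site and SacI the internal control site. Repair scored by plaque formation.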

The target in series [12] is N-glycosylase/DNA lyase (Homo sapiens) (UniProt O15527). Briefly: Inhibition of OGG1 in human A549 cells assessed as reduction in DNA repair at 200 and 300 uM using 8-oxodG-containing M13mp18 plasmids by plasmid based in-cell repair assay. The essentials: (§5)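 A549 or HeLa cells (DMEM, 10% FBS) treated with compound (0, 200, 300 µM) and transfected with in vitro–built 8-oxo-dG-containing M13mp18 plasmid (lesion at EcoRI site). Plasmids recovered, digested with EcoRI (lesion site) and SacI (internal control), and used for plaque formation to calculate repair.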

Series [13] concerns the target T1, DNA-3-methyladenine glycosylase. In words: Inhibition of MPG in human HeLa cells assessed as reduction in DNA repair at 200 and 300 uM using ethenoadenine-containing M13mp18 plasmids by plasmid based in-cell repair assay. The essentials:
as §4

The target in series [14] is N-glycosylase/DNA lyase (Homo sapiens) (UniProt O15527). Briefly: Inhibition of OGG1 in human HeLa cells assessed as reduction in DNA repair at 200 and 300 uM using 8-oxodG-containing M13mp18 plasmids by plasmid based in-cell repair assay. The essentials: as §5
Series [15] deals with T1, DNA-3-methyladenine glycosylase. Briefly: Inhibition of MPG in human HeLa cells assessed as reduction in DNA repair at 300 uM using ethenoadenine-containing M13mp18 plasmids by plasmid based in-cell repair assay. The essentials:
as §4

Series [16] shares this target. In words: Inhibition of MPG in human A549 cells assessed as reduction in DNA repair at 300 uM using ethenoadenine-containing M13mp18 plasmids by plasmid based in-cell repair assay. The essentials:
as §4

For the next series, the system named is A549. In words: Toxicity against human A549 cells assessed as reduction in cell viability at 0.2 to 1.4 mM after 72 hrs by MTT assay. To be noted: a549, 72 h, 1400 µM. The format is cell-based. The essentials: (§6)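 A549 or HeLa cells seeded at 2000 per well, treated next day for 72 h in triplicate with compound (0–2 mM). Then MTT 0.5 mg/mL for 4 h at 37°C, DMSO solubilization. Absorbance read at 570 nm minus 650 nm background; percent survival relative to untreated wells.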
A general note: Formazan colour is commonly taken as a measure of viable cells.

A further series relates to HeLa. In words: Toxicity against human HeLa cells assessed as reduction in cell viability at 0.2 to 1.4 mM after 72 hrs by MTT assay. It is filed as cell-based. To be noted: 1400 µM. The essentials:
as §6

Consider 9 molecules from ChEMBL document CHEMBL3397015, “Naturally occurring polyphenol, morin hydrate, inhibits enzymatic activity of N-methylpurine DNA glycosylase, a DNA repair enzyme with various roles in human disease” (Bioorg Med Chem, 2015).

The structures appear in SMILES notation. pIC50: −log10 of the molar value. Values joined by “and” are separate entries in the source; they are usually repeats but may differ in a detail not shown here. Identical values can stand only once. Counter-ions that a name gives are not always drawn. Active and inactive are the calls of the source. No cut-off for these calls is given here.

One may read the pIC50 as the IC50 on a negative log10 scale, so that one unit is a factor of ten. By inhibition is commonly meant how much of the control response was suppressed.

Turning to `Cc1cc2c(C(C)C)c(O)c(O)c(C=O)c2c(O)c1-c1c(C)cc2c(C(C)C)c(O)c(O)c(C=O)c2c1O` [GOSSYPOL], the pIC50 in series [1] was 5.52. Also, the result in series [2] was Active.
Take `O=C/C=C/c1ccccc1`: the inhibition in series [3] turned out to be 0%.
Turning to `O=C1c2c(O)ccc(O)c2C(=O)c2c(NCCNCCO)ccc(NCCNCCO)c21` [MITOXANTRONE HYDROCHLORIDE], in [1], the pIC50 was 5.60. In addition, the result in series [2] was Active.
Turning to `O=c1c(O)c(-c2ccc(O)cc2)oc2cc(O)cc(O)c12`, the inhibition in [3] is 25%.
`O=C(O)/C=C/c1ccc(O)c(O)c1`: the inhibition in [3] worked out at 0%.
With `O=C(O)C1=CC(=C(c2ccc(O)c(C(=O)O)c2)c2ccc(O)c(C(=O)O)c2)C=CC1=O` [AURINTRICARBOXYLIC ACID], the pIC50 in [1] is 6.70.
Consider `O=c1c(O)c(-c2ccc(O)c(O)c2)oc2cc(O)cc(O)c12`, for which the inhibition in series [3] is 38% and 44%. Also, the inhibition result in series [4] and in series [5] was “inactive” throughout.
On to `O.O=c1c(O)c(-c2ccc(O)cc2O)oc2cc(O)cc(O)c12`, for which the pIC50 in series [1] was 5.59; in series [7] it was 4.92. The outcome in series [2] and in series [6] was inactive. The inhibition entry in series [8] was “Active”. Moreover, the inhibition entry in series [9], in series [10], in series [12] and in series [14] was “inactive” in each case. Further, the inhibition in [3] is 81%; in [4], “Dose-dependent effect”; in series [5], “Dose-dependent effect”; in series [11], “Dose-dependent effect”; in series [13], “Dose-dependent effect”; in series [15], 50%. In addition, the inhibition in series [16] was found to be 50%. Moreover, the Activity entry in the series with A549 and with HeLa was “Non-toxic” each time.
`O=c1c(O)c(-c2cc(O)c(O)c(O)c2)oc2cc(O)cc(O)c12`: the inhibition in series [3] is 36%.
